Ba/F3 V617F tox – lowers viability of Ba/F3 cells expressing EpoR and JAK2V617F; 220,000 compounds, 1.1% hits; inhibition, % at 5.6 µM; ATP luminescence;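 active means inhibition above the campaign mean plus 3 SD over all tested compounds, cut at about 24% in these data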;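 further: cytokine-independent growth of Ba/F3 cells driven by EpoR plus mutant JAK2; 0% = DMSO-treated cells and 100% = JAK inhibitor I control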
BaF3 parental – reduces parental Ba/F3 cell viability, JAK2V617F counter-screen. CellTiter-Glo ATP luminescence. inhibition, % at 5.6 µM. 220,000 compounds, 1.1% hits. AID 1486;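 active means inhibition above a per-campaign cutoff, the mean inhibition of all tested compounds plus 3 SD, cut at about 27% in these data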;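 further: 0% = DMSO wells and 100% = JAK Inhibitor I control wells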
IEC-6 tox-1 – kills IEC-6 intestinal cells in KLF5 counter-screen; IEC-6 cytotoxicity, luminescence viability; inhibition, % at 5 µM; 290,000 compounds, 0.78% hits;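 further: 0% = plate median of test compound wells and 100% = cytotoxic reference compound wells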
bCat nuc transl – beta-catenin nuclear translocation modulation; HeLa beta-catenin nuclear translocation, immunofluorescence imaging; nuclear translocation activity, % at 5 µM; 190,000 compounds, 0.3% hits; AID 1665;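 active means nuclear translocation activity above 50% at 5 µM, with a well cell count of 50 or more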;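 further: per-cell ratio of nuclear to cytoplasmic median beta-catenin stain intensity; plate controls were DMSO negative control for no effect and GSK-3 inhibitor IX positive control for full effect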
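System: Human HeLa cells, endogenous beta-catenin | Compound dosing: 5 µM primary, 0.02–20 µM confirmation | Timing: 24 h compound exposure at 37°C, 5% CO2 | Measured by: Fluorescence imaging of beta-catenin antibody stain plus DAPI | Read-out basis: % activation of per-cell nuclear versus cytoplasmic median beta-catenin signal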
KLF5 inh – kruppel-like factor 5 inhibition. DLD-1 KLF5 promoter-luciferase reporter, luminescence. inhibition, % at 5 µM. 290,000 compounds, 0.23% hits;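 active means inhibition above a per-plate limit of that plate's mean compound inhibition plus 3 SD, cut at about 60% in these data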;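 further: 0% = DMSO wells and 100% = LY294002 at 200 µM; higher means less KLF5 promoter-driven luciferase light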
MT stabilizer – stabilizes microtubules in HeLa cells; 200,000 compounds, 0.83% hits; AID 2205; HeLa tubulin immunostaining HCS, 24 h; share of cells brighter than vehicle mean+2SD; % tubulin-high responders, % at 10 µM;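 active means plate Z-score above 3 for both tubulin-high and condensed-nucleus cell shares, with cell loss under 80%, at 10 µM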;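 further: anti alpha tubulin signal scored within the nucleus-defined area of each cell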
BaF3 tox 2 – parental Ba/F3 viability inhibition for JAK2V617F counter-screen | shares compounds with Ba/F3 V617F tox | CellTiter-Glo luminescence; cells kept alive by added IL-3 | inhibition, % at 5.6 µM | 580 compounds, 31% hits;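 active means cell growth inhibition above the hit limit set in the earlier mutant JAK2 cell screen, cut at about 27% in these data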;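 further: plate controls were DMSO-treated cells for no effect and JAK Inhibitor I control wells for full effect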
JAK2V617F confrm – Ba/F3 EpoR-JAK2V617F viability loss, confirmation. CellTiter-Glo luminescence. 580 compounds, 66% hits. AID 1521. inhibition, % at 5.6 µM. shares compounds with Ba/F3 V617F tox;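 active means mean inhibition above the hit cutoff derived in the earlier primary screen, cut at about 25% in these data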;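 further: 0% = DMSO-treated cells and 100% = JAK inhibitor I control wells; higher means lower luminescence from reduced cell ATP and viability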
KLF5 confirm – confirmation of KLF5 inhibitors; DLD-1 KLF5 promoter firefly luciferase reporter, luminescence; shares compounds with KLF5 inh; AID 1834; inhibition, % at 4 µM; 610 compounds, 79% hits;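 active means inhibition above a set limit taken from the earlier primary screen, cut at about 63% in these data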;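 further: 0% = DMSO wells and 100% = LY294002 at 200 µM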
IEC-6 tox-2 – rat IEC-6 cytotoxicity, KLF5 inhibitor counter-screen; shares compounds with KLF5 inh; IEC-6 rat intestinal cells, viability luminescence; inhibition, % at 4 µM; 610 compounds, 56% hits; in the data active means inhibition above about 23%;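 further: cells exposed to compounds for 48 hours before viability read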
IEC-6 tox confirm – confirmation of cytotoxic compounds in rat IEC-6 intestinal epithelial cells. shares compounds with IEC-6 tox-1. IEC-6 rat intestinal epithelial viability, luminescence. inhibition, % at 5 µM. 1,900 compounds, 63% hits. AID 1907;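 further: 0% = vehicle and 100% = reference cytotoxic drug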
* hit, by the source's call. This is a sample that favours compounds with a hit; in the whole collection about 2.1% have one here. Unless noted, no stated cut-off is given here; in the data, active means inhibition above about 22%; inactive means the rest.

Screening Cc1cccc(C(=O)N[C@H](C(=O)NCCc2ccc(Cl)cc2)C(C)C)c1 returned IEC-6 tox-1 -6.0 and KLF5 inh -12.5.
`CC(=O)NC(c1cccc([N+](=O)[O-])c1)c1ccc2cccnc2c1O` (configuration not stated) gave IEC-6 tox-1 93.9*, KLF5 inh 62.2*, KLF5 confirm 96.0*, IEC-6 tox-2 79.7* and IEC-6 tox confirm 76.7*.
Screening O=S(=O)(Nc1nc2ccc(S(=O)(=O)N3CCCC3)cc2s1)c1ccc(F)cc1 returned Ba/F3 V617F tox 2.3, BaF3 parental 4.8, IEC-6 tox-1 5.6, KLF5 inh 13.7 and MT stabilizer 3.2.
Screening COc1cccc(C(NC(C)=O)c2ccc3cccnc3c2O)c1 (configuration not stated) returned IEC-6 tox-1 99.3*, KLF5 inh 91.4*, KLF5 confirm 97.5*, IEC-6 tox-2 81.2* and IEC-6 tox confirm 75.2*.
Screening Cn1cc(C(=O)N/N=C/c2ccc3c(c2)OCO3)c2ccccc21 returned Ba/F3 V617F tox 47.7*, BaF3 parental 19.4, IEC-6 tox-1 52.7*, bCat nuc transl 0.0, KLF5 inh 32.0, BaF3 tox 2 12.5, JAK2V617F confrm 22.8 and IEC-6 tox confirm 47.9*.
`O=C(CSc1nnc(-c2ccccc2)o1)Nc1ccccc1F` gave Ba/F3 V617F tox 26.2*, BaF3 parental 31.8*, IEC-6 tox-1 28.9*, KLF5 inh 72.3*, MT stabilizer 3.2, KLF5 confirm -54.5, IEC-6 tox-2 -5.9 and IEC-6 tox confirm -3.5.
For CC(=O)Cc1cc(O)c2ccccc2c1OC(=O)c1ccccc1 the results were Ba/F3 V617F tox 27.8*, BaF3 parental -3.8, IEC-6 tox-1 54.9*, bCat nuc transl 1.2, KLF5 inh -12.3, MT stabilizer 4.7, BaF3 tox 2 27.6*, JAK2V617F confrm 40.5* and IEC-6 tox confirm -9.2.
Screening CCCCCCCCC[n+]1cccc2c3ccccc3ccc21 returned Ba/F3 V617F tox 101.0*, BaF3 parental 92.4*, IEC-6 tox-1 60.4*, bCat nuc transl 2.6, KLF5 inh 74.7*, MT stabilizer 2.5, KLF5 confirm 71.4*, IEC-6 tox-2 39.5* and IEC-6 tox confirm 71.9*.
For COCC(=O)N1CCCC(CNS(=O)(=O)c2ccc(OC)cc2)C1 (configuration not stated) the results were Ba/F3 V617F tox 1.8, BaF3 parental 7.7, IEC-6 tox-1 0.9, bCat nuc transl -1.9, KLF5 inh -19.9 and MT stabilizer 2.2.
`CC(C)n1c(S(=O)(=O)O)nc2ccccc21` gave Ba/F3 V617F tox -0.4, BaF3 parental 4.4, IEC-6 tox-1 -8.5, bCat nuc transl 2.1, KLF5 inh -36.6 and MT stabilizer 2.5.
`O=C(Nc1ccc(-c2nc3ccccc3[nH]2)cc1)c1c(F)c(F)c(F)c(F)c1F` gave Ba/F3 V617F tox -1.9, BaF3 parental 1.0, IEC-6 tox-1 -2.5, bCat nuc transl -1.0, KLF5 inh -17.1 and MT stabilizer 1.6.
For COc1ccc2c(c1)C(=O)C(=O)N2CCS(=O)(=O)c1ccccc1 the results were IEC-6 tox-1 9.4 and KLF5 inh -40.8.
`O=C1c2ccc3c4c(ccc(c24)C(=O)N1CCCCO)C(=O)N(CCCCO)C3=O` gave Ba/F3 V617F tox 31.6*, BaF3 parental 13.1, IEC-6 tox-1 29.1*, bCat nuc transl 0.2, KLF5 inh 9.5, MT stabilizer 3.4, BaF3 tox 2 78.9*, JAK2V617F confrm 91.4* and IEC-6 tox confirm 36.6*.
`CCOC(=O)c1cc(-c2csc(Nc3c(C)cc(C)cc3C)n2)on1` gave Ba/F3 V617F tox -1.0, BaF3 parental -2.8, IEC-6 tox-1 0.4, bCat nuc transl -3.2 and KLF5 inh 16.1.
For O=c1c(Cl)c(Cl)cnn1Cc1nnc(-c2ccc(Cl)cc2)o1 the results were Ba/F3 V617F tox 33.9*, BaF3 parental -7.8, IEC-6 tox-1 35.0*, bCat nuc transl 2.4, KLF5 inh -2.6, MT stabilizer 39.8, BaF3 tox 2 65.6*, JAK2V617F confrm 81.3* and IEC-6 tox confirm 17.2.
For Cc1ccccc1NC(=O)NC1CCCc2ccccc21 (configuration not stated) the results were IEC-6 tox-1 2.9 and KLF5 inh -12.7.
Cn1cc([N+](=O)[O-])c(C(=O)Nc2cc(Oc3ccccc3)cc([N+](=O)[O-])c2)n1 was read as Ba/F3 V617F tox 26.4*, BaF3 parental 1.6, IEC-6 tox-1 22.7*, bCat nuc transl 17.7, KLF5 inh -9.9, MT stabilizer 25.2, BaF3 tox 2 32.3*, JAK2V617F confrm 98.6* and IEC-6 tox confirm 18.8.
`O=[N+]([O-])c1ccc(Sc2nnnn2-c2ccccc2)nc1` gave Ba/F3 V617F tox 68.9*, BaF3 parental 2.8, IEC-6 tox-1 37.5*, bCat nuc transl -1.5, KLF5 inh -2.6, MT stabilizer 4.7, BaF3 tox 2 29.4*, JAK2V617F confrm 99.7* and IEC-6 tox confirm 44.2*.
Cc1nc2c(Br)c(C)nn2c2c1CCC2 was read as Ba/F3 V617F tox 0.7, BaF3 parental 4.8, IEC-6 tox-1 -0.5, bCat nuc transl -2.0, KLF5 inh -10.0 and MT stabilizer 2.3.
For O=C(CSc1ccc2ccccc2c1Br)Nc1cccc(S(=O)(=O)NC2=NCCCCC2)c1 the results were Ba/F3 V617F tox 32.6*, BaF3 parental 0.8, IEC-6 tox-1 15.3, bCat nuc transl -0.2, KLF5 inh 3.5, MT stabilizer 1.7, BaF3 tox 2 2.9 and JAK2V617F confrm 75.5*.
Screening CCN1CCN(CCNC(=O)c2ccc3c(c2)N(Cc2cccc(Cl)c2)C(=O)c2ccccc2S3=O)CC1 (configuration not stated) returned IEC-6 tox-1 2.4 and KLF5 inh -34.3.
For O=C(CCC1CCCC1)Nc1ccc(C(=O)NCc2cccnc2)cc1 the results were Ba/F3 V617F tox 31.3*, BaF3 parental 20.1, IEC-6 tox-1 85.4*, bCat nuc transl 0.0, KLF5 inh -21.3, MT stabilizer 4.5, BaF3 tox 2 29.6*, JAK2V617F confrm 99.6* and IEC-6 tox confirm 45.5*.
Screening O/N=C/c1cccc[n+]1CCCCCC[n+]1ccccc1/C=N/O returned IEC-6 tox-1 -2.6 and KLF5 inh -16.1.

Screens: PubChem, several laboratories
